ChEMBL document CHEMBL1136517, “Optimization of alpha-acylaminoketone ecdysone agonists for control of gene expression” (Bioorg Med Chem Lett, 2003)
pEC50: −log10 of the molar value.

How the values were obtained:
Ecdysone receptor [1] = target: T1, Ecdysone receptor (Bombyx mori, UniProt P49881); assay: Dose affording 50% of maximum transactivation for ecdysone receptor from Bombyx mori (BmEcR) and a beta-galactosidase reporter gene in HEK293 cell-line; format: functional, cell-based
T1 sequence (P49881 whole entry): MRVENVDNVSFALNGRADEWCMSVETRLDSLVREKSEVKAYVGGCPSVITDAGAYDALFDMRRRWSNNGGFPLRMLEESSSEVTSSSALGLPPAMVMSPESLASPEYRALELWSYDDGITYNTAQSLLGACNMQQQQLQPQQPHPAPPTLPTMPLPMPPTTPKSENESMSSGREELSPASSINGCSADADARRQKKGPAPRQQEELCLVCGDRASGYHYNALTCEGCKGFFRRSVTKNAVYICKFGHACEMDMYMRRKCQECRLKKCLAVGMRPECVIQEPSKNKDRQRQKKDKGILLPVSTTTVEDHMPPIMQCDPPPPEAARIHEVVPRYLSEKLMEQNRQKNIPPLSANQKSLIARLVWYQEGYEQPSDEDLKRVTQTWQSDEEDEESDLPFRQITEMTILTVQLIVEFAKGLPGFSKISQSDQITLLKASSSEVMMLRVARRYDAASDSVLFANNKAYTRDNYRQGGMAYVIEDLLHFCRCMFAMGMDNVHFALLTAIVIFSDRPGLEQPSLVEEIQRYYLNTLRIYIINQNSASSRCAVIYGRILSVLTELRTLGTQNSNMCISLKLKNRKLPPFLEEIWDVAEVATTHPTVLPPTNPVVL
How it was run: (§1)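 HEK-293 clone Z3 stably expressing BmEcR with a β-galactosidase reporter, selected with G418 (450) and puromycin (100 ng/mL). Cells seeded at 2.5 × 10⁴ cells/mL and held 24 h at 37 °C in 5% CO₂. Ligands came from 10 mM DMSO stocks diluted […] in medium, with final DMSO 0.03%. Bioluminescent β-gal read at 48 h, room temperature. Fold induction is treated RLU over DMSO RLU. EC50 is the dose giving 50% of maximum transactivation. RMFI is maximum expression relative to that of the standard agonist control.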

Ecdysone receptor [2] = target: T2, Ecdysone receptor (Choristoneura fumiferana, UniProt O77240); assay: Dose affording 50% of maximum transactivation for ecdysone receptor from Choristoneura fumiferana (CfEcR) and a luciferase reporter gene in CHO cells; format: functional, cell-based
T2 sequence (O77240 whole entry): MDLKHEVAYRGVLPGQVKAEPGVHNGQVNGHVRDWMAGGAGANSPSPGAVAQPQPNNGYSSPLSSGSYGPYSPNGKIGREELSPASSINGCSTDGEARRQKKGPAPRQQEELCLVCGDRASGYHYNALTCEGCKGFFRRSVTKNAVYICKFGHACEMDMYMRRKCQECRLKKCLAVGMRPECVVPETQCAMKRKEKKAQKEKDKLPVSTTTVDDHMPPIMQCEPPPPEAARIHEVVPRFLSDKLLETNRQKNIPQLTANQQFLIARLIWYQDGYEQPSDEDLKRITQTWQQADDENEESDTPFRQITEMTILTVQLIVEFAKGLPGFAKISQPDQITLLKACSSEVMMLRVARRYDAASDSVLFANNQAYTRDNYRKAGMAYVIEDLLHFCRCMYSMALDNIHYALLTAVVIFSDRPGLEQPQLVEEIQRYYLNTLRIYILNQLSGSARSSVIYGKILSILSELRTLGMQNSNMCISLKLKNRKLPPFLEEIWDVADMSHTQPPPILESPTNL
How it was run: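 CHO cells stably carrying GAL4 DBD(1-147)-CfEcR(DEF) and VP16-bRXR-LmUSP chimera cassettes (Zeocin selection), plus GAL4 RE-luciferase reporter (clone 27-63, hygromycin). Cells plated at 2.5 × 10⁴ cells mL⁻¹. DMSO ligand stocks diluted 300-fold; 8 concentrations, 33 to 0.01. Luciferase read 48 h after treatment. Value is the dose giving 50% of maximum transactivation.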

[3] = target: T3, Ecdysone receptor (Bombyx mori) (UniProt P49881); assay: Ratio of maximum level of gene expression (ecdysone receptor and beta-galactosidase receptor) of compound to maximum level of gene expression with GSTM-E expressed as RMFI; format: functional; how it was run: as §1
T3 sequence (whole entry): T1 sequence (P49881 whole entry)

[4] = target: T4, Ecdysone receptor (Choristoneura fumiferana) (UniProt O77240); assay: Ratio of maximum level of gene expression (ecdysone receptor and luciferase gene) of compound to maximum level of gene expression with GSTM-E expressed as RMFI; format: functional
T4 sequence (whole entry): T2 sequence (O77240 whole entry)
How it was run: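 CHO clone 27-63 stably carries GAL4 DBD–CfEcR(DEF) plus VP16–RXR/LmUSP chimera, selected with Zeocin. A GAL4-RE luciferase reporter was added and selected with hygromycin. Cells plated at 2.5 × 10⁴ cells/mL. DMSO ligand stocks diluted 300-fold, tested at 8 concentrations from 33 to 0.01. Luciferase measured 48 h after treatment. RMFI is maximum expression relative to that of the standard agonist control.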

| SMILES | pEC50 (Ecdysone receptor [1]) | pEC50 (Ecdysone receptor [2]) | Ratio [3] | Ratio [4] |
| --- | --- | --- | --- | --- |
| COc1cccc(C(=O)NC2(C(=O)c3cc(C)cc(C)c3)CCSCC2)c1C | 5.80 | 5.74 | 0.98 | 0.85 |
| CCc1c(OC)cccc1C(=O)NN(C(=O)c1cc(C)cc(C)c1)C(C)(C)C | 6.60 | 6.39 | 1 | 1 |
| COc1cccc(C(=O)NC2(C(=O)c3cc(C)cc(C)c3)CCS(=O)(=O)CC2)c1C | 4.82 | 4.52 | 0.1 | 0.04 |
| CCc1c(OC)cccc1C(=O)NC1(C(=O)c2cc(C)cc(C)c2)CCCCC1 | 5.74 | 5.90 | 0.85 | 0.89 |
| CCc1ccc(C(=O)NC2(C(=O)c3cc(C)cc(C)c3)CCCCC2)cc1 | 5.82 |  | 0.63 |  |
| CCC(CC)(NC(=O)c1cccc(OC)c1C)C(=O)c1cc(C)cc(C)c1 | 5.34 | 5.21 | 0.61 | 0.54 |
| COc1ccccc1C(=O)C1(NC(=O)c2cccc(OC)c2C)CCCCCC1 | 5.71 | 5.47 | 0.78 | 0.66 |
| COc1cccc(C(=O)NN(C(=O)c2cc(C)cc(C)c2)C(C)(C)C)c1C [METHOXYFENOZIDE] | 7.00 | 6.55 | 1.03 | 1.02 |
| COc1cccc(C(=O)NC2(C(=O)c3cc(C)cc(C)c3)CCCCC2)c1C | 5.85 | 5.95 | 0.99 | 0.96 |
| COc1cccc(C(=O)NC2(C(=O)c3cc(C)cc(C)c3)CC2)c1C | 4.69 | 4.48 | 0.22 | 0.09 |
| COc1ccccc1C(=O)C1(NC(=O)c2cccc(OC)c2C)CCCCC1 | 6.01 | 5.99 | 0.84 | 0.71 |
| CCc1c(C(=O)NC2(C(=O)c3cc(C)cc(C)c3)CCCCC2)ccc2c1OCCO2 | 6.13 | 6.41 | 0.89 | 0.91 |
| COc1cccc(C(=O)NC2(C(=O)c3cc(C)cc(C)c3)CCCC2)c1C | 5.73 | 5.72 | 0.85 | 0.86 |
| Cc1cc(C)cc(C(=O)C2(NC(=O)c3ccc4c(c3C)OCO4)CCCCC2)c1 | 5.43 | 5.49 | 0.81 | 0.91 |
| COc1cccc(C(=O)NC2(C(=O)c3cc(C)cc(C)c3)CCC2)c1C | 5.07 | 5.00 | 0.69 | 0.89 |
| COc1cccc(C(=O)NC(C)(C)C(=O)c2cc(C)cc(C)c2)c1C | 5.00 | 4.38 | 0.17 | 0.29 |
| COc1ccccc1C(=O)C1(NC(=O)c2cccc(OC)c2C)CCCC1 | 5.29 | 5.18 | 0.7 | 0.67 |
| COc1cccc(C(=O)NC2(C(=O)c3cc(C)cc(C)c3)CCOCC2)c1C | 5.00 | 5.00 | 0.18 | 0.96 |
| COc1cccc(C(=O)NC2(C(=O)c3cc(C)cc(C)c3)CCCCCC2)c1C | 5.79 | 5.53 | 0.69 | 0.88 |
